High-throughput results (PubChem BioAssay)
In the library only some 2.1% were active in any assay of this set; here they are far more common.
Efflux pump inh – inhibitors of Candida efflux pumps in yeast, primary screen, S. cerevisiae, Nile Red, multiplex; inhibition, % at 10 µM; S. cerevisiae Candida pump triplex; 330,000 tested, 0.44% active;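 active means plate passing quality check with inhibition over a set limit, or well fluorescence over plate mean plus 4 SD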;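 further: Nile Red retained in pooled yeast measured as flow cytometry median fluorescence; higher means more Nile Red kept so more efflux inhibition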
Mot1-301 SUMO – yeast Mot1-301 growth rescue at high temperature, primary screen, SUMOylation pathway inhibitor project, S. cerevisiae, ATP luminescence, 38.5C | S. cerevisiae Mot1-301 growth rescue; percent above DMSO median, 100 means doubled | growth rescue, % at 18.8 µM | 320,000 tested, 1% active;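 active means every valid replicate shows activation above 250% relative to neutral control wells; inactive means the rest, any valid replicate at or below 250%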
RTF Ca sens inh – cardiac RTF calcium sensitivity inhibitors, primary screen, biochemical, IANBD-TnC fluorescence, EC70 calcium; Troponin I, cardiac muscle (Homo sapiens) + Troponin T, cardiac muscle (Homo sapiens) + …; IANBD-labeled cardiac RTF, Ca2+ fluorescence; inhibition, % at 7.15 µM; 340,000 tested, 0.12% active; AID 493244, 2011;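 active means inhibition above the mean inhibition of all tested compounds plus 3 SD, cut at about 17% in these data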;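 further: assay run at fixed EC70 calcium of 1.6 mM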
cardiac RTF act – cardiac RTF calcium sensitivity activators, primary screen, biochemical, IANBD-TnC fluorescence, EC20 calcium. activation, % at 7.2 µM. IANBD-labeled TnC RTF fluorescence at EC20 calcium; 0% EC20 calcium, 100% full calcium. Troponin I, cardiac muscle (Homo sapiens) + Troponin T, cardiac muscle (Homo sapiens) + …. 340,000 tested, 0.24% active;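 active means activation above the mean over all tested compounds plus 3 SD, cut at about 30% in these data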;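 further: rise in fluorescence read as greater calcium sensitivity of cardiac thin filaments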
ARNT TACC3 PPI – disruptors of ARNT/TACC3 protein interaction, primary screen, biochemical, AlphaScreen, single concentration. Transforming acidic coiled-coil-containing protein 3 (Homo sapiens), Q9Y6A5. AlphaScreen His-ARNT PAS-B/GST-TACC3 binding, luminescence; TACC3 fragment carries E629A point mutation. inhibition, % at 9.99 µM. 390,000 tested, 0.66% active;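 active means mean inhibition of replicates at least 50% and at least half of replicates each reaching 50%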
UCH37 inh – inhibitors of human UCH37 deubiquitinase, primary screen, biochemical, Ub-AMC cleavage, fluorescence; 330,000 tested, 0.33% active; Ubiquitin carboxyl-terminal hydrolase isozyme L5 (Homo sapiens), Q9Y5K5; AID 588478, 2011; inhibition, % (concentration not given with the values); purified proteasome/UCH37;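 active means mean inhibition over replicate wells above about 20%, limit read from the data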
Target sequence (Q9Y5K5 whole entry, looked up): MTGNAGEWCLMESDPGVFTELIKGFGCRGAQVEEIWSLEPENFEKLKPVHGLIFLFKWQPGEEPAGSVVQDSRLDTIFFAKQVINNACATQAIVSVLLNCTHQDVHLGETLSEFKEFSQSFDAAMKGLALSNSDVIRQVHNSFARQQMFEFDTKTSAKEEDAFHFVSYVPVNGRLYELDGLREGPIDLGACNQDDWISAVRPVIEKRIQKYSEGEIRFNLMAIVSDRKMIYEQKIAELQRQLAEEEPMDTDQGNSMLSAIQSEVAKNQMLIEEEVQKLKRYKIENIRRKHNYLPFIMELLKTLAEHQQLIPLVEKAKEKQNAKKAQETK
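Test system – human UCH37 enzyme supplied as purified proteasome complex · Incubation – 30 min preincubation with enzyme, 25 min cleavage at room temperature · Detection – AMC fluorescence from Ub-AMC cleavage, excitation 355 nm, emission 460 nm · Benchmarks – no-proteasome wells (full inhibition) and compound-free wells (no inhibition)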
Numbers stand for hits; n = inactive; x = no result given; + = active, no number.

SMILES	Efflux pump inh	Mot1-301 SUMO	RTF Ca sens inh	cardiac RTF act	ARNT TACC3 PPI	UCH37 inh
Cc1ccc(C=NNC(=O)CN2CCN(Cc3ccccc3Cl)CC2)o1	x	x	x	x	x	n
COc1ccc(C2C(C(C)=O)=C(C)N=c3s/c(=C\c4cc(C)n(C)c4C)c(=O)n32)c(OC)c1 (stereo not drawn)	2.5	n	n	110.0	n	x
O=C(C[C@@H]1C=C[C@H](NC(=O)Cc2ccccn2)[C@@H](CO)O1)NCCc1ccncc1	x	x	x	x	47	x
COCCCNc1nc(=S)[nH]c2cc(OC)c(OC)cc12	n	n	n	n	64	n
O=C(CN1CCN(Cc2ccccc2)CC1)NN=C/C=C/c1ccco1	x	x	x	x	x	n
CCON=C(C)c1c(O)cc(-c2ccccc2)n(-c2ccccc2)c1=O	x	x	x	x	x	n
CC1C(=O)NN=C1C(=O)N/N=C\c1ccc(O)cc1O (stereo not drawn)	n	n	n	n	79	x
O=C(C1CCN(S(=O)(=O)c2ccccc2)CC1)N1CCN(c2ccccc2)CC1	n	n	n	n	n	n
CCN1CCN(Cc2c(O)ccc3c2O/C(=C\C=C\c2ccccc2)C3=O)CC1	n	n	n	140	n	n
CCOC(=O)c1ccc2c(c1)nc(SCC(O)=C(C#N)c1nc3ccccc3[nH]1)n2CC	x	x	x	x	x	n
CN(C)c1ccc(/C=C/C(=O)c2ccc3c(c2)OCO3)cc1	n	n	n	92	n	x
C/C(C=Nn1c(-c2ccncc2)n[nH]c1=S)=C/c1ccccc1	x	x	x	x	x	n
COc1ccc(-c2cnc(SCC(=O)Nc3cc(C)on3)n2Cc2ccco2)cc1	n	n	n	n	x	n
CC(C)CCn1c(O)c(N=NC(=O)c2ccco2)c2ccccc21	n	552.7	n	n	n	n
O=C(NN=C/C=C/c1ccccc1)c1n[nH]c2c1CCC2	x	x	x	x	x	n
Nc1ccc2cc3[nH]c4cc(N)ccc4c3nc2c1	x	x	n	+	n	x
COc1cccc(NC(=O)c2ccc(NC(C)=O)cc2)c1	n	n	n	n	n	26
COC1(OC)N=C(N)C2(C#N)C(c3ccccc3)NC(C)=CC12C#N (stereo not drawn)	n	n	n	n	57	n
CCN1CCCC1CNC1=NCCCCC1 (stereo not drawn)	n	n	n	n	n	n
O=[N+]([O-])c1ccc(O)c(/C=N/Nc2nc3ccccc3[nH]2)c1	n	n	n	n	83	x
Cc1ccc(S(=O)(=O)NCc2ccc(C(=O)NC3CCCCC3)cc2)cc1	n	n	n	n	n	n
COc1ccc(CC(=O)NNC(=O)c2ccccn2)cc1	n	n	n	n	48	n
COc1ccc(C=Nn2cnc3c([nH]c4ccccc43)c2=O)cc1COc1ccccn1	x	x	x	x	x	n
Nc1nonc1-n1nnc(C(=O)N/N=C/c2ccccn2)c1CNc1ccccc1	n	n	n	n	47	x
CC(C)(CC(=O)OCC(=O)Nc1ccccc1F)CC1=NS(=O)(=O)c2ccccc2N1	n	n	n	n	n	n
SMILES	Efflux pump inh	Mot1-301 SUMO	RTF Ca sens inh	cardiac RTF act	ARNT TACC3 PPI	UCH37 inh
CCN(CC)c1ccc(/C=c2\sc3nc4ccccc4n3c2=O)c(O)c1	x	x	n	53.2	n	x
Cn1ccsc1=NC(=O)Nc1cccc(Cl)c1	x	x	x	x	x	n
COc1ccc(C(C)=N/N=C2/NC(=O)CC(C(=O)O)S2)cc1 (stereo not drawn)	x	x	x	x	x	n
CCOc1ccc(NC2=CC(=O)C(=O)c3ccccc32)cc1	x	x	n	n	n	x
Cc1oncc1-c1cn2ccccc2n1	n	n	n	n	n	n
COc1ccc(-c2c(C)[nH]n3c(=O)c(Cc4ccccc4)c(C)nc23)cc1OC	n	n	n	n	87	n
OC1CCN(C(=S)NCCc2ccccc2)CC1	n	n	n	n	n	n
Cc1ccc(S(=O)(=O)N=C(Sc2ccccc2)c2ccccc2)cc1	x	x	x	x	x	n
COc1cccc(C=NNC(=O)c2ccc(=O)[nH]n2)c1O	x	x	x	x	x	n
COc1cccc(CNC(=O)CCS(=O)(=O)c2cccc3nonc23)c1	n	286	n	n	n	n
O=C1c2c(O)ccc(O)c2C(=O)c2c(NCCNCCO)ccc(NCCNCCO)c21	n	n	n	n	65	n
COC(=O)C(C)n1cnc2c(cnn2-c2ccc(Cl)cc2)c1=O (stereo not drawn)	n	n	n	n	n	30
O=C(C1=C(O)C(=O)N(CCCn2ccnc2)C1c1ccccc1)c1ccco1 (stereo not drawn)	n	n	n	n	n	n
CC(C)NC(=O)N[C@@H]1CC[C@H](CC(=O)NCc2ccc(Oc3ccccc3)cc2)O[C@H]1CO	x	x	x	x	46	x
Cc1ccc(-c2csc(N)n2)s1	n	n	n	n	n	n
Oc1c(CN2CCN(c3ccccn3)CC2)cc(Cl)c2cccnc12	n	n	n	n	60	n
COC(=O)CCC(=NNc1ccc(Cl)c(Cl)c1)C(=O)OC	x	x	x	x	x	n
CC1=C(O)C(=O)C(C2=C(O)C(=O)C(C)=C(O)C2=O)=C(O)C1=O	x	x	n	n	66	x
CC(=NNC(=O)c1c(Cl)cnn1C)c1cccc(NC(=O)C(C)C)c1	x	x	x	x	x	n
O=[N+]([O-])c1ccc(C=Nn2cnc3ccccc32)s1	x	x	x	x	x	n
COc1cccc(NC(=O)C2CCN(S(=O)(=O)c3ccccc3)CC2)c1	n	n	n	n	47	n
c1cn(CCCNC2CCCCCCC2)cn1	n	n	n	n	n	n
COc1cc(OC)nc(Oc2cc(C=NO)ccc2OC)n1	x	x	x	x	x	n
CC1CCN(c2nc3c(c(=O)n(C)c(=O)n3C)n2CCSc2nc3ccccc3o2)CC1	x	x	x	x	x	n
COc1cc(C=NNC(=O)CCn2c3ccccc3c3ccccc32)cc(OC)c1OC	x	x	x	x	x	n
O=[N+]([O-])c1cc(CN2CCN(c3cccc(C(F)(F)F)c3)CC2)c2cccnc2c1O	n	n	x	x	x	n
O=C(CCN1C(=O)/C(=C/c2ccc(Cl)cc2)SC1=S)NCCCn1ccnc1	n	n	n	n	n	n
Cc1cc2c(cc1S(=O)(=O)N1CCN(c3ccccc3F)CC1)OCC(=O)N2	n	n	n	n	15	n
O=C(N/N=C/c1ccco1)c1ccccn1	n	n	n	n	67	x
